Test results as given in PubChem BioAssay.
The source made the active and inactive calls.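 Rule for the calls, unless noted: active = a full or partial loss of lipid-probe fluorescence in the fish gall bladder, intestine or both, judged by eye; inactive = no fluorescence loss, or compound toxic to the fish.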

Columns and labels:
[1] = inhibitors of TNFa-induced NFkB p65 translocation, primary screen, imaging, HUVEC, MLSMR starter and 10KST1 sets (AID 438;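 active = inhibition above 20% together with a positive visual image hit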;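 note: compound added about 3h40 before a 20 min TNFalpha stimulation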;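 for inhibition: signal is the nuclear over cytoplasmic p65 intensity ratio per well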); conditions: HUVEC TNFa-induced p65 nuclear translocation; cell count: measured here: nuclei count (cytotoxicity indicator), at 2.08 µM; inhibition: at 2 µM, stronger effect = higher value, 0% TNFa-plus-vehicle, 100% no-TNFa wells
[2] = endothelial E-selectin expression blockers – imaging, HUVEC, immunofluorescence, MLSMR starter and 10KST1 sets, primary screen (AID 487;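 active = visually confirmed hit in the image check and inhibition above 20%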;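 for inhibition: signal is fraction of cell area covered by stained E-selectin grains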;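 for nuclei count: 100% = median nuclei count of all wells on the same plate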); conditions: HUVEC TNFalpha-induced E-selectin immunofluorescence imaging, at 2 µM; inhibition: stronger effect = higher value; nuclei count: measured here: cell number, toxicity
[3] = Primary imaging screen for DUSP6 inhibitors that restore phospho-Erk in transfected HeLa cells, chemical complementation (AID 609;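 active = compounds giving at least 50% inhibition in the cell-based MKP-3 phosphatase rescue imaging test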;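 for inhibition: phospho-Erk level distribution per well compared with pooled transfected vehicle control wells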); conditions: HeLa MKP-3 transfected, phospho-Erk imaging KS statistic, at 10 µM, cells stimulated with TPA for 15 min
[4] = biological target: Dual specificity protein phosphatase 6 (Homo sapiens) (UniProt Q16828); assay: as above; conditions: HeLa MKP-3 transfected, phospho-Erk imaging KS statistic; at 10 µM; stronger effect = higher value; cells stimulated with TPA for 15 min
[5] = biological target: Voltage-gated potassium channel subunit beta-2 (Rattus norvegicus) (UniProt P62483); assay: inhibitors of rat Kvbeta2 reductase activity – biochemical, NADPH fluorescence, primary screen (AID 622;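 active = fluorescence slope higher than the sample average by over 3 SD, cut at about -0.22 in these data, passing the limit was not always enough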;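 note: slope of raw intensity against log time taken from 70 to 1610 s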); conditions: recombinant KvBeta, 4-cyanobenzaldehyde reduction, at 10 µM, stronger effect = higher value
[6] = biological target: Voltage-gated potassium channel subunit beta-2 (Rattus norvegicus) (UniProt P62483); assay: enhancers of rat Kvbeta2 NADPH turnover – biochemical, NADPH fluorescence, primary screen (AID 623;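 active = NADPH fluorescence slope more negative than the mean of all samples by about 3 SD, 99.7% confidence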;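 note: fluorescence intensity change per second fitted from 20 to 320 s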); conditions: Recombinant KvBeta, NADPH fluorescence decrease slope, 10 min; at 10 µM; stronger effect = lower value
[7] = biological target: Alpha-2C adrenergic receptor (Homo sapiens) (UniProt P18825); assay: compounds altering alpha2C-coupled GIRK flux – cell-based, HEK293 alpha2C/GIRK1/2, thallium flux, primary screen (AID 624;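 active = fluorescence slope after compound addition differing from the mean of all screened samples at 99.7% confidence, in either direction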;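 note: slope of fluorescence ratio to pre-addition baseline per second over 15 to 24 s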); conditions: thallium flux BTC fluorescence, at 10 µM, actives lie on both sides
[8] = inhibitors of larval lipid processing in zebrafish, primary screen, whole organism, PED6 fluorescence, gall bladder and intestine (AID 686); conditions: Zebrafish larvae PED6 lipid processing, fluorescence scoring; screened at 20 µM (by protocol);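 note: larvae 5 to 7 days old with five fish per well; signal comes from phospholipase A2 cleavage of quenched PED6 carried via bile; overnight exposure to compound and PED6 before scoring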
Procedure, shortened: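 system = live zebrafish larvae aged 5-7 days, whole organism | probe or stimulus = ingested quenched lipid PED6 at 100 nM | doses = 20 µM single dose | timing = overnight exposure | detection = fluorescence microscopy with visual scoring of gall bladder and intestine | read-out = visual per-well fluorescence inhibition score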

[9] = loss of swimming-algae plug formation – whole organism, Chlamydomonas reinhardtii, WT vs cilia-less mutant, absorbance, 96-well, primary screen (AID 463189;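 active = inhibition at or above 50% relative to wild type and mutant plate controls; inactive = inhibition below 50%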;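 note: 0% = wild type cc124 cells in DMSO and 100% = ciliumless bld1 mutant cells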); conditions: Chlamydomonas reinhardtii gravitaxis, OD600 absorbance, 2 days; at 10 µM; stronger effect = higher value
[10] = measured here: cell density z-score
[11] = measured here: nuclear c-Myc green intensity z-score
[12] = measured here: nuclear pErk red intensity z-score, stronger effect = higher value

Chain of Voltage-gated potassium channel subunit beta-2 (Rattus norvegicus) (P62483 whole entry, looked up): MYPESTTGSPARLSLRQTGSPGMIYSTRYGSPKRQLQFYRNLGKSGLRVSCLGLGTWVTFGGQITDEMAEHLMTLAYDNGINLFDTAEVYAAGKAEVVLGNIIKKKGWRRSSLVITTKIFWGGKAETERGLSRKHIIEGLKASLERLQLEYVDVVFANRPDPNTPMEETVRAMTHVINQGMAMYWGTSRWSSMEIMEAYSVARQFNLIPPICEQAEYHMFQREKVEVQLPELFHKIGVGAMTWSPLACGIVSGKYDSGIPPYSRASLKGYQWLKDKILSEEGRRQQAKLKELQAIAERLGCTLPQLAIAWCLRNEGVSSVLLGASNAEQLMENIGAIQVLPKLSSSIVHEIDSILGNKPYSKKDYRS
Chain of Dual specificity protein phosphatase 6 (Homo sapiens) (Q16828 whole entry, looked up): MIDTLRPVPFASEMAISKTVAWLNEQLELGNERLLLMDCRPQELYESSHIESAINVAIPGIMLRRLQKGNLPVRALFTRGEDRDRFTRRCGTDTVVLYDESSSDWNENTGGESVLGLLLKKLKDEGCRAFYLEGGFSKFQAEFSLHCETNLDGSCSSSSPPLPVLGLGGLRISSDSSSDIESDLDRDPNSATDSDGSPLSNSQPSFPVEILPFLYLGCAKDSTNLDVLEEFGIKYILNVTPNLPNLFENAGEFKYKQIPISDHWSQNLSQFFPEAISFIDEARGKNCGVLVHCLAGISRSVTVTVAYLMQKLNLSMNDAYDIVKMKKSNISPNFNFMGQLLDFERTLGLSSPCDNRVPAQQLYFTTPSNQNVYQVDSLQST
Chain of Alpha-2C adrenergic receptor (Homo sapiens) (P18825 whole entry, looked up): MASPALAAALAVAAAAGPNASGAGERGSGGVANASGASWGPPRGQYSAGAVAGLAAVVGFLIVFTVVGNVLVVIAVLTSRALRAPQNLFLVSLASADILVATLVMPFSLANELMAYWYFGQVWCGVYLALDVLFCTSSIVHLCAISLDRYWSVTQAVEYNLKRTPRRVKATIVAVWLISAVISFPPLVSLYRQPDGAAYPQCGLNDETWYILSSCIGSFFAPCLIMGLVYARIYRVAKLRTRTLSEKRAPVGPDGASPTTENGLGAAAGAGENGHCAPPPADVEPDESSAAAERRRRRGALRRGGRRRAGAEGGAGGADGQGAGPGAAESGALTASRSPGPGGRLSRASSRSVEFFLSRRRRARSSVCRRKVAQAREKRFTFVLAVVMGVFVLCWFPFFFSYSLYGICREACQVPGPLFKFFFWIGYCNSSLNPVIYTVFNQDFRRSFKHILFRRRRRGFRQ

Compound	cell count [1]	inhibition [1]	inhibition [2]	nuclei count [2]	z-score [3, 10]	z-score [3, 11]	z-score [3, 12]	inhibition [4]	fluorescence slope [5]	NADPH fluorescence slope [6]	slope [7]	outcome [8]	inhibition [9]
COc1ccc(OC)c(C2/C(=C(/O)c3cnn(-c4ccccc4)c3C)C(=O)C(=O)N2CCN(C)C)c1 (stereo unspecified)	452	1.9% (inactive)	8.9% (inactive)	86.9%	-1.51	0.604	-0.829	-1.75% (inactive)	-0.47 (inactive)	-9.5e-06 (inactive)	0.00657 (inactive)	inactive	12% (inactive)
COc1cccc(-c2nc(N3CCN(Cc4ccccc4)CC3)c3ccccc3n2)c1O	578	-4.5% (inactive)	7% (inactive)	126%	-0.018	0.0703	0.663	3.5% (inactive)	-0.272 (inactive)	8.6e-06 (inactive)	0.0051 (inactive)	inactive	8.35% (inactive)
COc1ccc(-n2c(=O)c3c4c(sc3n3c(C)nnc23)CC(C)CC4)cc1 (stereo unspecified)	617	3.9% (inactive)	15.9% (inactive)	162%	-1.05	0.383	-0.315	-0.608% (inactive)	-0.324 (inactive)	8.8e-06 (inactive)	0.00514 (inactive)	inactive	53.4% (active)
COc1ccc(OC)c(NC(=O)CSc2nnc(-c3ccco3)n2-c2ccc(C(=O)O)cc2)c1	494	-27.8% (inactive)	-97.7% (inactive)	158%	0.414	-0.401	-0.476	11.9% (inactive)	-0.505 (inactive)	-3.4e-05 (inactive)	0.00721 (inactive)	inactive	2.3% (inactive)
CC(C)(C)NCC(=O)c1c[nH]c2ccccc12	535	-1.7% (inactive)	-49.5% (inactive)	146%	-0.736	1.42	-0.666	-1.75% (inactive)	-0.35 (inactive)	5.2e-06 (inactive)	0.00435 (inactive)	inactive	-1.18% (inactive)
COc1cccc(OC)c1-c1nn2c(-c3ccco3)nnc2s1	630	-5.2% (inactive)	-86.6% (inactive)	172%	0.253	0.886	-0.677	10.1% (inactive)	-0.431 (inactive)	-0.000166 (inactive)	0.00439 (inactive)	inactive	5.78% (inactive)
CC(=O)OCc1c(COC(C)=O)[n+](=O)c2ccccc2n1[O-]	523	-7% (inactive)	-114% (inactive)	156%	0.0201	-0.163	-0.453	2.46% (inactive)	-0.322 (inactive)	1.5e-05 (inactive)	0.00492 (inactive)	inactive	17% (inactive)
COc1ccc(C(=O)/C=C/Nc2cccc(C)n2)cc1OC	553	-2.4% (inactive)	-95.1% (inactive)	164%	-1.16	0.461	0.22	-1.12% (inactive)	-0.33 (inactive)	-2.1e-05 (inactive)	0.00813 (inactive)	inactive	-7.36% (inactive)
CCCOC(=O)CSC1=C(C#N)C(c2ccccc2OC)C(C#N)C(=O)N1 (stereo unspecified)	496	-3.9% (inactive)	-60% (inactive)	136%	-0.969	0.676	0.273	-2.07% (inactive)	-0.5 (inactive)	-7.4e-05 (inactive)	0.00543 (inactive)	inactive	-12.6% (inactive)
Cc1cc(C)cc(CC2CC(=O)N(c3cc(C)on3)C2=O)c1 (stereo unspecified)	491	-7% (inactive)	-80.4% (inactive)	132%	-0.204	-0.209	1.15	3.66% (inactive)	-0.517 (inactive)	-6.6e-05 (inactive)	0.00547 (inactive)	inactive	2.69% (inactive)
O=C(CCN1CCCCC1)Nc1cccc(Cl)c1	336	-14.7% (inactive)	-49.9% (inactive)	138%	-1.72	0.965	0.516	-3.5% (inactive)	-0.42 (inactive)	-0.000129 (inactive)	0.0069 (inactive)	inactive	-5.09% (inactive)
CC(C)Cc1[nH]c(=O)c(C#N)c2c1CCCC2	623	1.3% (inactive)	2.8% (inactive)	155%	-1.11	0.566	0.412	5.65% (inactive)	-0.318 (inactive)	-9.4e-06 (inactive)	0.00948 (inactive)	inactive	16.6% (inactive)
CC1(C)Cc2c(C#N)c(SCC(=O)c3ccccc3)nc(N3CCCC3)c2CO1	520	-6.5% (inactive)	15.1% (inactive)	115%	1.33	-0.926	-0.674	9.82% (inactive)	-0.395 (inactive)	8.2e-06 (inactive)	0.00654 (inactive)	inactive	46.4% (inactive)
O=C(O)CCSc1ccc2ccccc2n1	502	0.3% (inactive)	-157% (inactive)	135%	1.96	-1.24	-0.378	15.8% (inactive)	-0.49 (inactive)	-7.2e-05 (inactive)	0.00505 (inactive)	inactive	9.45% (inactive)
COc1ccc(-c2nn3c(COc4ccccc4)nnc3s2)cc1OC	597	-0.7% (inactive)	33.6% (inactive)	96.3%	1.18	-0.256	-1	-0.674% (inactive)	-0.395 (inactive)	-6e-05 (inactive)	0.00544 (inactive)	inactive	-1.36% (inactive)
Clc1ccc2nc(CSc3nc4ccccc4o3)cn2c1	405	-12.3% (inactive)	-79.3% (inactive)	99.4%	-0.399	-0.856	-1.36	11.9% (inactive)	-0.49 (inactive)	-0.000153 (inactive)	0.00552 (inactive)	inactive	-14.7% (inactive)
Cc1cccc2c1NC(C)CC2C (stereo unspecified)	424	-23.2% (inactive)	-291% (inactive)	187%	1.31	-0.632	-0.589	7.7% (inactive)	-0.292 (inactive)	-6.6e-06 (inactive)	0.00419 (inactive)	active; weak signal in gallbladder and intestine	5.59% (inactive)
CCCCOC(=O)C(C)c1c(C)[nH]c(=S)[nH]c1=O (stereo unspecified)	479	-1.2% (inactive)	-142% (inactive)	138%	0.126	0.523	-0.0829	-3.5% (inactive)	-0.505 (inactive)	-3.9e-05 (inactive)	0.00553 (inactive)	inactive	11.1% (inactive)
COCc1cc(C)nc(N)c1C#N	606	5.8% (inactive)	-20.1% (inactive)	136%	0.714	-1.4	1.43	16.1% (inactive)	-0.219 (inactive)	9.7e-06 (inactive)	0.00554 (inactive)	inactive	-2% (inactive)
O=C1C=C(O)CC(c2ccco2)C1 (stereo unspecified)	558	5.7% (inactive)	-59% (inactive)	82%	0.0297	0.982	0.298	-6.48% (inactive)	-0.469 (inactive)	-0.00033 (inactive)	0.00402 (inactive)	inactive	-1.54% (inactive)
O=c1oc2c3c4c(cc2c(C(F)(F)F)c1CCN1CCOCC1)CCCN4CCC3	507	-1% (inactive)	-59.8% (inactive)	160%	-0.81	0.512	-1.2	-4.78% (inactive)	-0.315 (inactive)	-4.5e-05 (inactive)	0.0309 (active)	inactive	-7.21% (inactive)
Cc1ccc(-n2c(=O)c3c4c(sc3n3c(C)nnc23)COC(C(C)C)C4)cc1 (stereo unspecified)	551	-2.6% (inactive)	-1.3% (inactive)	122%	0.656	-0.667	-0.392	9.82% (inactive)	-0.411 (inactive)	2.1e-05 (inactive)	0.00541 (inactive)	inactive	49.1% (inactive)
COC(=O)c1ccc(=O)n(Cc2ccco2)c1	300	-2.7% (inactive)	-70.6% (inactive)	107%	-1.23	1.62	-0.83	-6.48% (inactive)	-0.404 (inactive)	-1.8e-06 (inactive)	0.00511 (inactive)	inactive	-14.2% (inactive)
Cc1ccc(C2C(C(=O)c3cc4ccccc4o3)=C(O)C(=O)N2CCN(C)C)o1 (stereo unspecified)	352	-3% (inactive)	23.2% (inactive)	101%	-1.49	2.05	-0.073	-6.48% (inactive)	-0.443 (inactive)	-2.4e-05 (inactive)	0.00982 (inactive)	inactive	-11.1% (inactive)
CCOC(=O)c1nc(N)c(C(=O)OCC)[nH]1	405	11.5% (inactive)	-32.3% (inactive)	94.7%	-0.517	1.59	-0.341	18.2% (inactive)	-0.47 (inactive)	-7.9e-05 (inactive)	0.00468 (inactive)	inactive	-16% (inactive)
CCOC(=O)COc1ccc(Oc2nc(C)cc(OC)n2)nn1	443	-4.6% (inactive)	-136% (inactive)	152%	0.693	-0.0792	0.257	0.671% (inactive)	-0.417 (inactive)	-8.4e-05 (inactive)	0.00639 (inactive)	inactive	9.9% (inactive)
Cc1ccc(-c2ccc(/C=N/c3ncn[nH]3)o2)cc1Cl	555	-7% (inactive)	17.3% (inactive)	119%	1.47	1.26	0.207	4.72% (inactive)	-0.446 (inactive)	-1.9e-05 (inactive)	0.00689 (inactive)	inactive	0.03% (inactive)
